# MC4R antagonist = human MC4R antagonism in cAMP assay; inhibition, % at 6.5 µM; actives 0.48% (n = 360,000); P32245; MC4R-expressing cells, MTII-stimulated cAMP, LANCE TR-FRET; AID 540295;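 active = inhibition above its plate's cutoff, the mean of tested wells on that plate plus 3 SD, cut at about 29% in these data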;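 note: 0% = Melanotan II alone and 100% = Melanotan II plus saturating MCL0020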
# Target sequence (P32245 whole entry, looked up): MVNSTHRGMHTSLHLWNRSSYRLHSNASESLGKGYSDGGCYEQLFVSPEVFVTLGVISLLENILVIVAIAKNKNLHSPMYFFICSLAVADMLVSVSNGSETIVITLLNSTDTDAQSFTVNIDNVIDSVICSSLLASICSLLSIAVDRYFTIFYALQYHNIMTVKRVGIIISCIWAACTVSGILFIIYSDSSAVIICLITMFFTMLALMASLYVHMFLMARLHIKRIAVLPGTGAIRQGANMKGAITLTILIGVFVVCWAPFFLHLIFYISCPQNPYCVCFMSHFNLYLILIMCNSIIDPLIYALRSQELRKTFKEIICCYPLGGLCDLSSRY
#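 Material – human MC4R-expressing U2OS cells · Repeats – no replicates · Detection – TR-FRET with Eu-cAMP and labeled anti-cAMP, 671 nm · Times – compound 30 min, challenge 1 h, detection 1 h · Compound – single nominal compound dose of 6.5 µM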
# Exocytosis inh = lytic granule exocytosis inhibition. TALL-104 LAMP-1 surface exposure, flow cytometry; cells stimulated with thapsigargin and PMA. actives 0.66% (n = 360,000). inhibition, % at 10 µM;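 active = inhibition above about 55%, limit read from the data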
# ABCB6 inh MLPCN = blocks the human ABCB6 transporter; Q9NP58; K562-ABCB6 porphyrin accumulation, flow cytometry, 1 h; active compounds read low; fluorescence ratio to DMSO, % at 10 µM; actives 0.19% (n = 360,000);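 active = fluorescence ratio to DMSO below 75%, the collection mean minus 3 SD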;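 note: signal is porphyrin accumulated inside mitochondria; 100% equals median channel fluorescence of DMSO control wells; lower ratio means ABCB6 inhibition with less porphyrin fluorescence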
# Tb MetRS inh = Trypanosoma brucei MetRS inhibition | purified T. brucei MetRS, ATP depletion, Kinase-Glo luminescence | actives 0.4% (n = 360,000) | inhibition, % at 11.9 µM;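 active = inhibition above a per-plate cutoff of the control wells' mean inhibition plus 3 SD, cut at about 5.5% in these data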;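 note: 0% = DMSO wells median and 100% = median of wells with control inhibitor compound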
#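 Assay system: T. brucei methionyl-tRNA synthetase, purified | Medium: HEPES buffer with MgCl2, KCl, DTT, spermine, BSA, pyrophosphatase | Compound: 11.9 µM single point | Incubation: 15 min enzyme-compound preincubation, 2 h reaction, 10 min detection, 25 °C | Measured by: Kinase-Glo luciferase luminescence reporting remaining unconsumed ATP | Measure: % inhibition normalized to control-well medians | Replication: Singlicate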
# iPSC survival up = hiPSC single-cell survival enhancement; ATPlite luminescence; 100% = ROCK inhibitor wells, 0% = DMSO; survival enhancement, % at 20 µM; actives 0.044% (n = 360,000); AID 602274; in the data active = survival enhancement above about 18%;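 note: cells exposed to compounds for 16 hours before the ATP read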
# MC4R barr agon = activates human MC4R beta-arrestin recruitment. P32245. U2OS MC4R beta-arrestin complementation, luminescence; percent of melanotan II response, DMSO zero. activation, % at 8.9 µM. actives 0.98% (n = 360,000). AID 540308;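 active = activation above a per-plate cutoff, the mean activation of sample wells on that plate plus 3 SD, cut at about 8% in these data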
# Active calls of the source: *. Sampled rows, rich in hits. Any-hit rate of the full collection: about 2.6%.
SMILES,MC4R antagonist,Exocytosis inh,ABCB6 inh MLPCN,Tb MetRS inh,iPSC survival up,MC4R barr agon
COc1ccc(-c2nn(-c3ccccc3)cc2C=O)cc1[N+](=O)[O-],-4.3,5.4,100.0,0.1,-0.3,9.5*
CC(C)(C)c1ccc(C(=O)NC(=S)Nc2ccc(N3CCOCC3)cc2)cc1,5.6,1.6,95.0,-0.7,0.5,1.4
NC(=S)N=Nc1c(O)n(CCCl)c2ccc(Cl)cc12,-11.2,57.1*,98.0,-0.3,-0.7,-5.2
COc1ccc(CC(=O)Nc2ccc(N3CCN(c4ccc(OC)cc4)CC3)c(C#N)c2)cc1,2.4,-1.6,107.0,-0.5,-4.2,8.6*
NC(=S)N/N=C1\CCSc2ccc(Cl)cc21,7.3,73.2*,104.0,-0.3,-0.2,-2.5
COCCCn1c(=O)/c(=C\c2ccccc2OC(F)F)s/c1=C(/C#N)C(N)=O,-2.4,-0.1,96.0,-2.0,1.3,1.9
CCc1ccc(Nc2cnn(-c3nc4ccccc4s3)c(=O)c2Cl)cc1,19.8,40.5,96.0,-0.1,1.1,8.2*
COc1cccc(-n2c(SCC(N)=O)nnc2-c2c[nH]c3ccccc23)c1,10.3,-0.9,104.0,11.4*,-0.5,-0.7
CC1(C)CC2(OC2c2ccccc2)C(=O)c2ccccc21 (stereo unspecified),2.9,-3.7,100.0,-0.3,5.9,1.6
COc1ccc(-c2cc3ccccc3oc2=O)cc1NC(=S)NC(=O)c1ccc2c(c1)OCCO2,-7.9,-7.0,100.0,-0.5,-0.2,9.4*
CN1CCN(CCC(=O)N2c3ccccc3Sc3ccc(C(F)(F)F)cc32)CC1,-3.2,2.9,98.0,0.1,-1.9,-0.5
CCN(CC)C(=O)c1cc(Cl)ccn1,9.4,-1.0,102.0,0.2,-0.7,-1.8
COc1cccc(-c2cnc3c(NC=O)cc(-c4ccccc4Oc4ccccc4)cn23)c1,1.0,19.9,99.0,-0.3,0.9,8.8*
COc1ccccc1Sc1nc(-c2ccccn2)ncc1OC,4.5,-0.4,102.0,0.4,23.0*,2.6
O=C(Nc1ccncc1)c1cc(S(=O)(=O)N2CCCC2)ccc1Cl,9.2,0.7,92.0,-0.4,46.9*,-0.2
COc1cccc(-c2cc(C(=O)Nc3ccccc3SC)no2)c1,0.6,-0.6,101.0,-0.9,-2.0,6.6
C#CCn1c(=NC(=O)c2ccc(S(=O)(=O)N3CCc4ccccc4C3)cc2)sc2cc(S(N)(=O)=O)ccc21,-4.8,1.2,96.0,-0.1,0.2,9.2*
CCc1ccc(OCC(=O)Nc2ccc(-c3cc4ccccc4oc3=O)c(OC)c2)cc1,-19.2,0.4,105.0,-0.9,0.5,-2.4
C=CCn1c(O)c(C2=c3ccccc3=NC2=O)c2ccccc21,-14.7,62.1*,96.0,-0.1,0.5,-1.1
CSc1nc2nccc(-c3ccc(Oc4ccccc4)cc3)n2n1,12.8,-2.3,97.0,-0.4,0.3,2.3
COc1cc(C(=O)Nc2ccc(-c3nc4cc(C)ccc4o3)c(O)c2)cc(OC)c1OC,18.1,6.0,84.0,-0.7,-1.6,0.7
COc1ccc2nc(NC(=O)C3CCCN(S(=O)(=O)c4cccc5nonc45)C3)sc2c1 (stereo unspecified),13.3,-3.2,96.0,-1.6,0.6,0.2
CNC[C@@H](Cc1ccccc1)NC[C@@H](CC1CCCCC1)NCCCc1ccccc1,0.5,7.4,94.0,-0.3,-6.5,11.5*
CCOCCCNC(=O)/C(C#N)=C/c1ccc(Cl)c([N+](=O)[O-])c1,22.6,66.5*,98.0,0.1,12.0,-1.2
COc1ccc(N2C(=O)C(Cl)=C(Nc3ccc(OC)cc3OC)C2=O)cc1,-3.4,0.1,101.0,-0.7,-0.5,12.7*
CCc1noc(C)c1C(=O)NNC(=O)c1cc(OC)cc(OC)c1,3.1,13.2,100.0,0.3,4.7,0.4
